Laboratory results reported in publication PMC3672268 (Molecular pharmaceutics, 2013).

B1: SCGB3A2: purified recombinant mouse secretoglobin 3A2 protein, given as treatment for PF (protein, UniProt Q920H1 22-91, looked up)
Secretoglobin family 3A …: LLINRLPVVDKLPVPLDDIIPSFDPLKMLLKTLGISVEHLVTGLKKCVDELGPEASEAVKKLLEALSHLV

Assays:
Type in all cases: in vivo, C57BL/6N mice
[1] = system: Mmp2 mRNA; experiment: Quantitative RT-PCR of Mmp2 mRNA in lungs of PF model; settings: for increase of Mmp2 mRNA level vs PBS-treated control lungs: qRT-PCR normalised to β-actin, mean ± SD
Outline: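 Mouse lung Mmp2 mRNA was measured by qRT-PCR (Superscript II RT) with gene-specific Mmp2 and β-actin primers. Cycling was 50 °C for 2 min and 95 °C for 10 min, then 40 cycles of 95 °C for 15 s and 60 °C for 40 s. Values were normalised to β-actin by ΔΔCt, with day-21 PBS lungs set as 1. Samples were taken on days 7/14/21 post-BLM; mean ± SD.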

[2] = Body weight in BLM-induced mouse PF model; settings: mice that received BLM, no SCGB3A2 treatment
Outline: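 C57BL/6N mice (7–8 weeks old, n = 10 per group) received one intratracheal dose of BLM (1.5 units/kg) by intubation, or PBS as control. Body weight was tracked over the 21-day study and expressed relative to the group's average day 0 weight, which was set as 100%.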

[3] = system: collagen fibers; experiment: Masson's trichrome staining of collagen in lung sections; settings: day 21; SCGB3A2 0.25 mg/kg/day i.v. for five days from day 7 after BLM
Outline: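 Lungs were inflated and fixed in 4% paraformaldehyde, embedded in paraffin, cut into 4-μm whole-lung sections and stained with Masson's trichrome (collagen blue), with H&E alongside. Lungs were collected on day 21.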

[4] = system: MMP-2; experiment: Western blot of active MMP-2 protein in lungs; settings: day 21 PF model, SCGB3A2-treated
Outline: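 Minced lung was lysed in RIPA buffer (Tris, NaCl, SDS, deoxycholate, Triton X-100, EDTA, NaF, orthovanadate) with protease inhibitors. Lysates were reduced, run on 10% SDS-PAGE, transferred to PVDF and blocked in TBS-Tween with 5% milk. Blots were probed with rabbit anti-MMP-2 ([…]) and β-actin, then an HRP secondary, and read by chemiluminescence on film or imager. Lungs were taken on day 21.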

[5] = biological target: MMP-2 (Mus musculus, UniProt P33434); experiment: Fluorescence microscopy of cleaved MMP-P12 in lung sections; settings: SCGB3A2-treated lung sections
Outline: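 Fibrotic mouse lungs were frozen, and 10 μm sections were air-dried, fixed in cold acetone for 20 min, air-dried for 30 min at RT and blocked with 10% BSA for 30 min. Sections were incubated with rabbit anti-MMP2 (10 μg/mL) for 60 min at RT in the dark, then Cy3 donkey anti-rabbit, and mounted in DAPI. Cy5.5 from the cleaved probe was viewed directly by epifluorescence at ×400.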

Chain of MMP-2 (Mus musculus, UniProt P33434) (P33434 110-662): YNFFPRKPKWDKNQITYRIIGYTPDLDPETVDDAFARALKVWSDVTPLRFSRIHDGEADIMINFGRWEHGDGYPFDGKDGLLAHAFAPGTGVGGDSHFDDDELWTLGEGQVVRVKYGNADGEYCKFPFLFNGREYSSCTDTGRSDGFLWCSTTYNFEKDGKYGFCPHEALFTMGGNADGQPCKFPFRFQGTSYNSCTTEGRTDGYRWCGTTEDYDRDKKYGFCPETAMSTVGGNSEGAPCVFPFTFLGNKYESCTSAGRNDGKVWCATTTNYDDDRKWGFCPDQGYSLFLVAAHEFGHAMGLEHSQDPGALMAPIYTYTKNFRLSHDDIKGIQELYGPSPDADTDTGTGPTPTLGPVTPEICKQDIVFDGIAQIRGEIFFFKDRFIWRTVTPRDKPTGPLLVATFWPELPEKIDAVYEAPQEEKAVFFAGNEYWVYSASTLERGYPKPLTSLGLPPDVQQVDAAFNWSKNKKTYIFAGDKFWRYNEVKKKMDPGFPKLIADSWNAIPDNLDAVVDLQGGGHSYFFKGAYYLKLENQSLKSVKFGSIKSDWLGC

Row | MMP-P12 cleavage (green) and MMP-2 (red) signals in lung sections [5] | Molecule | increase of Mmp2 mRNA level vs PBS-treated control lungs ([1]; day 7 post-BLM administration) [folds] | increase of Mmp2 mRNA level vs PBS-treated control lungs ([1]; day 14 post-BLM administration) [folds] | increase of Mmp2 mRNA level vs PBS-treated control lungs ([1]; day 21 post-BLM administration) [folds] | body weight loss by day 21 [2] | collagen expression in lungs vs BLM only-treated group [3] | active MMP-2 protein expression vs no treatment group [4] | Mmp2 mRNA expression vs no treatment group ([1]; day 21 PF model, SCGB3A2-treated, qRT-PCR)
1 | – | bleomycin [BLM] | 4.25±0.84 | 6±1.05 | 9±1.87 | ~ 20% | – | – | –
2 | weak | B1 | – | – | – | – | much lower | decreased | decreased
